Activity calls are given as the source filed them. The calls are words filed in the database; no cut-off is given here.
How the values were obtained:
U-251 [1] = assay: Growth inhibition of human U251 cells stably transfected with pGL2-TK-HRE plasmid after 24 hrs; type: cell-based; conditions: u-251, 24 h
[2] = molecular target: T1, Hypoxia inducible factors; HIF-1-alpha, HIF-2-alpha (Homo sapiens, UniProt Q16665+Q99814); assay: Inhibition of HIF1 activation in human U251 cells stably transfected in pGL2-TK-HRE plasmid under hypoxic condition after 16 to 24 hrs by luciferase reporter gene assay; type: cell-based; conditions: u-251
U-251 [3] = assay: Growth inhibition of human U251 cells stably transfected with pGL3 plasmid after 24 hrs; type: cell-based; conditions: u-251, 24 h
A549 = assay: Cytotoxicity against human A549 cells by MTT assay; type: functional
HT-29 = assay: Cytotoxicity against human HT-29 cells by MTT assay; type: functional
Procedure, shortened: (§1)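 Cells were grown in MEM with 10% fetal calf serum, 0.1 g L⁻¹ penicillin G and 0.1 g L⁻¹ streptomycin sulfate. They were seeded into 96-well plates one day before dosing and incubated overnight at 37 °C. Compounds were dissolved in DMSO, diluted in medium to several concentrations and left on the cells for six days. Survival was read colorimetrically by MTT at 547 nm, with adriamycin as reference.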

MCF7 = assay: Cytotoxicity against human MCF7 cells by MTT assay; type: functional; procedure, shortened: as §1
U-251 [4] = assay: Reduction in VEGF mRNA expression in wild type human U251 cells under hypoxic condition after 8 hrs; type: functional, cell-based
Procedure, shortened: (§2)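 Wild-type U251 cells treated 8 or 16 h under hypoxia (1% O₂, 37 °C). Total RNA isolated; 500 ng reverse-transcribed (10 min 25 °C, 30 min 48 °C, 5 min 95 °C). VEGF or CA9 transcript quantified by real-time PCR on 5 ng cDNA in triplicate (2 min 50 °C, 10 min 95 °C, then 40 cycles of 15 s 95 °C and 1 min 60 °C).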

U-251 [5] = assay: Reduction in carbonic anhydrase 9 mRNA expression in wild type human U251 cells under hypoxic condition at 0.1 uM after 8 hrs; type: functional, cell-based; procedure, shortened: as §2
U-251 [6] = assay: Reduction in carbonic anhydrase 9 mRNA expression in wild type human U251 cells under hypoxic condition at 0.1 uM after 16 hrs; type: functional, cell-based; procedure, shortened: as §2
U-251 [7] = assay: Inhibition of HIF1alpha protein expression in wild type human U251 cells under hypoxic condition at 0.025 uM treated 8 hrs before hypoxia induction; type: functional, cell-based
U-251 [8] = assay: Reduction in VEGF mRNA expression in wild type human U251 cells under hypoxic condition after 16 hrs; type: functional, cell-based; procedure, shortened: as §2
[9] = molecular target: T1, Hypoxia inducible factors; HIF-1-alpha, HIF-2-alpha; assay: Inhibition of HIF1 activation in human U251 cells stably transfected in pGL3 plasmid under hypoxic condition assessed as reduction of luciferase expression at 0.062 uM after 16 to 24 hrs by luciferase reporter gene assay; type: cell-based; set-up: scale not given: the % may be the effect or the level left; conditions: U-251
[10] = molecular target: T1, Hypoxia inducible factors; HIF-1-alpha, HIF-2-alpha; assay: Inhibition of HIF1 activation in human U251 cells stably transfected in pGL2-TK-HRE plasmid under hypoxic condition assessed as reduction of luciferase expression at 0.062 uM after 16 to 24 hrs by luciferase reporter gene assay; type: cell-based; set-up: scale not given: the % may be the effect or the level left; conditions: U-251
U-251 [11] = assay: Inhibition of HIF1alpha protein expression in wild type human U251 cells under hypoxic condition at 0.025 uM treated 16 hrs before hypoxia induction; type: functional, cell-based
[12] = molecular target: T1, Hypoxia inducible factors; HIF-1-alpha, HIF-2-alpha; assay: Inhibition of HIF1 activation in human U251 cells transiently transfected in pGL2-TK-HRE plasmid under hypoxic condition at 0.1 to 0.005 uM after 16 hrs by luciferase reporter gene assay; type: cell-based; conditions: U-251
Procedure, shortened: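 Wild-type U251 cells transiently transfected with pGL2-TK-HRE using Effectene for 16 h. Medium then changed and compound added for 16 h under hypoxia (1% O₂, 5% CO₂, 37 °C) or normoxia (21% O₂). Luciferase read with Steady Glo reagent.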

Structure (SMILES) | Activity (U-251 [1]) | EC50 [2] [nM] | Activity (U-251 [3]) | GI50 (A549) [nM] | GI50 (HT-29) [nM] | GI50 (MCF7) [nM] | also measured
CO[C@H]1C[C@H](O[C@H]2CC[C@]3(C=O)[C@H]4CC[C@]5(C)[C@@H](C6=CC(=O)OC6)CC[C@]5(O)[C@@H]4CC[C@]3(O)C2)O[C@H](C)[C@H]1O[C@@H]1O[C@H](CO[C@@H]2O[C@H](CO)[C@@H](O)[C@H](O)[C@H]2O)[C@@H](O)[C@H](O)[C@H]1O | Non-toxic | 40 | Non-toxic |  |  |  | 
CO[C@H]1C[C@H](O[C@H]2CC[C@]3(C=O)[C@H]4CC[C@]5(C)[C@@H](C6=CC(=O)OC6)CC[C@]5(O)[C@@H]4CC[C@]3(O)C2)O[C@H](C)[C@H]1O[C@@H]1O[C@H](CO)[C@@H](O)[C@H](O)[C@H]1O | Non-toxic |  | Non-toxic |  |  |  | 
CO[C@H]1[C@H](O[C@H]2CC[C@]3(C=O)[C@H]4CC[C@]5(C)[C@@H](C6=CC(=O)OC6)CC[C@]5(O)[C@@H]4CC[C@]3(O)C2)O[C@H](C)C[C@H]1O[C@@H]1O[C@H](CO)[C@@H](O)[C@H](O)[C@H]1O | Non-toxic | 600 | Non-toxic | 8 | 70 | 10 | 
Cc1cc(=O)c2c(O)cc(O[C@@H]3O[C@H](CO[C@@H]4O[C@@H](C)[C@H](O)[C@@H](O)[C@H]4O)[C@@H](O)[C@H](O)[C@H]3O)cc2o1 |  |  |  | 400 | 6000 | 800 | 
COc1c(O[C@@H]2O[C@H](CO[C@@H]3O[C@@H](C)[C@H](O)[C@@H](O)[C@H]3O)[C@@H](O)[C@H](O)[C@H]2O)cc2oc(C)cc(=O)c2c1O |  |  |  | 400 | 6000 | 800 | 
CC[C@@]1(O)C(=O)OCc2c1cc1n(c2=O)Cc2cc3c(CN(C)C)c(O)ccc3nc2-1 |  |  |  |  |  |  | Activity (U-251 [4]): inactive
C[C@@H]1O[C@@H](O[C@H]2CC[C@]3(C=O)[C@H]4CC[C@]5(C)[C@@H](C6=CC(=O)OC6)CC[C@]5(O)[C@@H]4CC[C@]3(O)C2)[C@H](O)[C@H](O)[C@H]1O [CONVALLATOXIN] | Non-toxic | 20 | Non-toxic |  |  |  | Activity (U-251 [4]): Active; Activity (U-251 [5]): Active; Activity (U-251 [6]): Active; Activity (U-251 [7]): Active; Activity (U-251 [8]): Active; Activity [9]: 50%; Activity [10]: 77%; Activity (U-251 [11]): Active; Activity [12]: Active
COc1cccc2c1C(=O)c1c(O)c3c(c(O)c1C2=O)C[C@@](O)(C(=O)CO)C[C@@H]3O[C@H]1C[C@H](N)[C@H](O)[C@H](C)O1 [DOXORUBICIN] |  | 120 |  | 7 | 60 | 100 | 
COc1cc(O)c2c(=O)cc(C)oc2c1 [EUGENIN] |  |  |  | 14000 | 25000 | 10000 | 
Cc1cc(=O)c2c(O)cc(O)cc2o1 [NOREUGENIN] |  |  |  | > 50000 | > 50000 | > 50000 | 
COc1c(O)cc2oc(C)cc(=O)c2c1O [PISONIN B] |  |  |  | 225000 | 180000 | > 450000 | 
C[C@]12CC[C@H]3[C@@H](CC[C@]4(O)C[C@@H](O)CC[C@]34C=O)[C@@]1(O)CC[C@@H]2C1=CC(=O)OC1 [STROPHANTHIDIN] | Non-toxic |  | Non-toxic |  |  |  | 

Reference: ChEMBL document CHEMBL1152313, “Cytotoxic and HIF-1alpha inhibitory compounds from Crossosoma bigelovii” (J Nat Prod, 2009)
